Shown are actives, neighbours in structure and some others; about 0.74% of the full set was active somewhere.
Diaphorase act: activates diaphorase or chemically reduces, flagging diaphorase assay artifacts. Diaphorase/resazurin coupled assay, resorufin fluorescence, 16 min; stronger effect = higher value; 1 = vehicle wells, 0 = NADH-free wells. activation factor at 20 µM. 190,000 compounds, 0.005% hits. AID 1229;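 active = diaphorase activity raised at least twofold by the compound at 20 µM; inactive = activation factor below 2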
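Material: bacterial diaphorase enzyme (C. kluyveri); amount: enzyme 0.07 U/mL final; reagent: NADH substrate 0.114 mM plus resazurin dye 0.1 mM, final; doses: single compound dose of 20 µM, 1% DMSO final; timing: 16 min enzyme reaction, ambient temperature; measured by: fluorescence of resorufin, 544 nm excitation, 590 nm emission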
HKDC1 inh: blocks human hexokinase HKDC1 activity. inhibition, % at 20 µM. recombinant HKDC1, G6PDH/diaphorase resazurin coupled fluorescence. 340,000 compounds, 0.16% hits. Q2TB90;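 active = inhibition above about 35% when tested at 20 µM, limit read from the data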
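Material – in-house recombinant HK5 (HKDC1) enzyme · Quantity – HKDC1 at 5 µg/mL · Buffer or medium – pH 8.0 Tris buffer with 10 mM MgCl2 · Reagent – glucose with 1 mM ATP · Dosing – single 20 µM dose · Times – reaction time 90 min, room temperature, protected from light · Technique – resorufin fluorescence at 613 nm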
Arbovirus anti: blocks arbovirus infection | arbovirus infection cell-based antiviral screen | inhibition, % at 10 µM | 200,000 compounds, 0.37% hits | AID 1251; in the data active = inhibition above about 30%
Diaph inh CS: diaphorase inhibition or chemical oxidation counter-screen; diaphorase resazurin-to-resorufin fluorescence, NADH, 16 min; bacterial (C. kluyveri) enzyme, not human; AID 1217; 190,000 compounds, 0.69% hits; inhibition, % at 20 µM;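 active = primary screen inhibition at 20 µM above a set limit, cut at about 50% in these data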
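controls = No-NADH positive control and DMSO neutral control | system = Clostridium kluyveri diaphorase enzyme | timing = reaction incubation of 16 min at room temperature | signal = resorufin fluorescence 544/590 nm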
G6PDH CS: L. mesenteroides G6PDH inhibition counter-screen; Purified L. mesenteroides G6PDH, diaphorase/resazurin coupled fluorescence, 45 min; inhibition, % at 5 µM; 200,000 compounds, 0.12% hits; AID 1020; in the data active = inhibition above about 50%
Hits are given with their value; 0 = inactive; - = not tested or not shown.

SMILES	Diaphorase act	HKDC1 inh	Arbovirus anti	Diaph inh CS	G6PDH CS
O=C(O)c1cccc(C(=O)O)n1	0	-	0	71	0
O=C(N/N=C/c1c(O)n(-c2ccc(Cl)cn2)c(=O)c2ccccc12)C1CC1	0	0	0	0	0
O=C(O)C1Nc2c(O)cccc2C2C=CCC12 (stereo not drawn)	0	0	0	78	0
COc1ccc(OC)c(C2CC(=O)N3CN(c4cccc(Cl)c4C)CSC3=C2C#N)c1 (stereo not drawn)	0	0	0	52	0
Brc1ccccc1-c1nnc(SCc2nc3ccccc3s2)o1	0	0	34	0	0
COc1cccc(NC(=O)N2CCCC2C(=O)NCc2ccc(Cl)cc2)c1 (stereo not drawn)	-	0	-	-	-
Cc1ccc(S(=O)(=O)N2CCN(C(=O)c3ccc(N4CCC(C)CC4)c([N+](=O)[O-])c3)CC2)cc1	-	0	-	-	-
C/C(=N/NS(=O)(=O)c1ccc(Cl)cc1)c1cccc(NC(=O)c2ccncc2)c1	-	0	-	-	-
N#Cc1c(C(F)(F)F)cc(-c2cccc(Cl)c2)[nH]c1=O	0	0	42	0	0
Cc1ccnc(SCCn2c(N3CC(C)CC(C)C3)nc3c2c(=O)n(C)c(=O)n3C)n1 (stereo not drawn)	0	0	0	51	0
Cc1ccnc(SCCn2c(N3CC(C)OC(C)C3)nc3c2c(=O)n(C)c(=O)n3C)n1 (stereo not drawn)	0	0	0	0	0
CCCCCCCCCCCC(=O)NC(C(=O)O)C(O)c1ccccc1 (stereo not drawn)	0	0	32	0	0
COc1ccc(CCn2c(C)cc(C(=O)CN3C(=O)C(=O)N(C4CCCC4)C3=O)c2C)cc1OC	-	0	-	-	-
O=C(CN1C(=O)NC2(CCCC2)C1=O)OCCOc1cccc(Br)c1	-	0	-	-	-
CCn1c(C)nc2cc(C(=O)N/N=C/c3ccccc3)ccc21	0	0	0	0	0
O=C(O)CCCC(=O)Nc1cccc(C(=O)Nc2ccccc2C(=O)O)c1	0	0	0	0	0
Cc1cccc2nc(-c3ccco3)c(Nc3ccc4c(c3)OCO4)n12	0	0	0	72	0
Cc1ccc(S(=O)(=O)/N=C2\C=C(NS(=O)(=O)c3ccccc3)C(=O)c3ccccc32)cc1	-	0	-	-	-
N#Cc1ccccc1S(=O)(=O)N1CCN(C(=O)Cc2coc3cc(O)ccc23)CC1	-	0	-	-	-
COc1ccc(OC)c(NC(=O)COC(=O)c2c(C)noc2C)c1	-	0	-	-	-
CCn1c(C)nc2cc(C(=O)NNC(=S)NC(=O)c3ccccc3)ccc21	0	0	0	55	0
COc1ccc(NC(=O)C23CC4CC(C2)CC(c2ccc(C)cc2)(C4)C3)cc1	0	0	0	0	0
CCn1c(C)nc2cc(C(=O)NNC(=S)Nc3ccccc3)ccc21	0	0	0	0	0
CN(C(=O)Nc1cccc(C(F)(F)F)c1)C1CCCCC1	-	0	-	-	-
C=CCn1c(SC(C)C(N)=O)nc2sc(CC)cc2c1=O (stereo not drawn)	0	0	32	0	0
SMILES	Diaphorase act	HKDC1 inh	Arbovirus anti	Diaph inh CS	G6PDH CS
Nc1c(N(Cc2ccccc2)C(=O)COc2ccc([N+](=O)[O-])cc2)c(=O)[nH]c(=O)n1Cc1ccccc1	-	0	-	-	-
S=C(Nc1ccc2nsnc2c1)NC1CCCCC1	0	0	0	0	56
C/C(=N\NS(=O)(=O)c1ccccc1)c1cccc(NC(=O)c2cccc(Cl)c2)c1	0	0	47	0	0
Nn1cnnc1N/N=C\c1ccc(-c2ccccc2[N+](=O)[O-])o1	0	0	0	88	0
O=C(c1coc(=O)c(Br)c1)N1CCCc2ccccc21	0	0	32	0	0
CCOC(=O)c1c(C)n(C)c2cc(OCCN(CC)CC)ccc12	0	0	0	0	0
O=C(O)/C(=C\c1ccc(-c2ccc(F)cc2)o1)c1ccccc1	0	0	44	0	0
CCOC(=O)/C(=C\c1ccccc1)C(=O)c1cc(C(C)=O)c(Nc2ccccc2)s1	0	0	0	0	0
O=c1oc2c(O)c(O)cc3c(=O)oc4c(O)c(O)cc1c4c23	0	54	0	86	0
C=C1C(=O)OC2C=C(CO)C3OC3C3OC3(C)CC(OC(=O)/C(=C/C)COC(C)=O)C12 (stereo not drawn)	-	0	-	-	-
c1ccc(Cn2cc(CN3CCCO3)c(-c3ccc4c(c3)OCO4)n2)cc1	0	0	0	0	0
COc1ccc(NC(=S)Nc2ccc3nsnc3c2)cc1	0	0	0	59	57
O=C(N/N=C/c1c(O)ccc2ccccc12)c1ccc[n+](CCO)c1	0	0	0	54	0
CCOC(=O)c1cc(-c2ccc(/C=C3/C(=O)NC(=O)C(C#N)=C3C)o2)ccc1Cl	0	0	0	0	0
N=c1nc2n(cc1F)C1OC(CO)C(O)C1O2 (stereo not drawn)	-	0	-	-	-
S=C(Nc1ccc2nsnc2c1)N1CCCCCC1	-	0	0	-	60
Oc1ccc(/C=N/Nc2cc(N3CCCC3)nc(N3CCCC3)n2)cc1	0	0	0	0	52
COCCNC(=S)Nc1ccc(Cl)c(Cl)c1	0	0	0	0	0
O=C1C(=O)c2ccc(-c3ccccc3)cc2-c2ccccc21	0	0	0	0	54
CC(C)(C)NC(=O)CN(Cc1cccnc1)C(=O)c1csnn1	0	0	0	0	0
CC(Oc1ccc(Br)cc1)c1nc2c3ccccc3nc(=S)n2[nH]1 (stereo not drawn)	0	0	0	85	0
COC(=O)c1cc2n3ccccc3c(C)c(-c3ccccc3)c-2c1C(=O)OC	0	0	0	57	0
O=C(NCc1ccccc1)c1sc(=S)n2c1[nH]c(=O)c1ccccc12	0	0	0	73	0
Cc1ccc(C2C(C#N)=C(N)Oc3c2sc2ccccc32)o1 (stereo not drawn)	0	-	0	55	0
O=C(Nc1cc(S(=O)(=O)N2CCCCC2)ccc1Cl)C1=NN(c2ccccc2)C(=O)CC1	-	0	-	-	-
SMILES	Diaphorase act	HKDC1 inh	Arbovirus anti	Diaph inh CS	G6PDH CS
CCOc1ccc(NC(=S)Nc2ccc3nsnc3c2)cc1	0	0	0	54	54
CC(OC(=O)c1ccccc1C(=O)N(C)c1ccccc1)C(=O)Nc1ccc(C(N)=O)cc1 (stereo not drawn)	-	0	-	-	-
Cc1occc1C(=O)N/N=C/c1cnn(C)c1C	0	0	0	60	0
OCc1ccnc2c(O)cccc12	0	0	0	0	59
COc1ccc(N(C)C(=O)Nc2ccc3nsnc3c2)cc1	0	0	0	62	0
CCCc1ccc(/C=C2\C(=O)c3ccccc3C(O)=C2C(=O)OCC)cc1	0	-	0	0	0
COCc1ccc(O)c2ncccc12	0	0	0	0	0
N#CC1=C2SCN(c3ccccc3)CN2C(=O)CC1c1c(Cl)cccc1Cl (stereo not drawn)	0	0	0	51	0

Screening results from PubChem.
